Assay outcomes from PubChem.
The sample as a whole holds a higher share of hits than the screen did.
ABCB6 inh MLPCN = human ABCB6 transporter inhibition. Q9NP58. K562-ABCB6 porphyrin accumulation, flow cytometry, 1 h; active compounds read low. fluorescence ratio to DMSO, % at 10 µM. 360,000 tested, 0.19% active. AID 602162;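 active means fluorescence ratio to DMSO below 75%, the collection mean minus 3 SD; inconclusive means too few cells collected in the well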;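 further: signal is porphyrin accumulated inside mitochondria; 100% equals median channel fluorescence of DMSO control wells; lower ratio means ABCB6 inhibition with less porphyrin fluorescence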
Target sequence (Q9NP58 whole entry, looked up): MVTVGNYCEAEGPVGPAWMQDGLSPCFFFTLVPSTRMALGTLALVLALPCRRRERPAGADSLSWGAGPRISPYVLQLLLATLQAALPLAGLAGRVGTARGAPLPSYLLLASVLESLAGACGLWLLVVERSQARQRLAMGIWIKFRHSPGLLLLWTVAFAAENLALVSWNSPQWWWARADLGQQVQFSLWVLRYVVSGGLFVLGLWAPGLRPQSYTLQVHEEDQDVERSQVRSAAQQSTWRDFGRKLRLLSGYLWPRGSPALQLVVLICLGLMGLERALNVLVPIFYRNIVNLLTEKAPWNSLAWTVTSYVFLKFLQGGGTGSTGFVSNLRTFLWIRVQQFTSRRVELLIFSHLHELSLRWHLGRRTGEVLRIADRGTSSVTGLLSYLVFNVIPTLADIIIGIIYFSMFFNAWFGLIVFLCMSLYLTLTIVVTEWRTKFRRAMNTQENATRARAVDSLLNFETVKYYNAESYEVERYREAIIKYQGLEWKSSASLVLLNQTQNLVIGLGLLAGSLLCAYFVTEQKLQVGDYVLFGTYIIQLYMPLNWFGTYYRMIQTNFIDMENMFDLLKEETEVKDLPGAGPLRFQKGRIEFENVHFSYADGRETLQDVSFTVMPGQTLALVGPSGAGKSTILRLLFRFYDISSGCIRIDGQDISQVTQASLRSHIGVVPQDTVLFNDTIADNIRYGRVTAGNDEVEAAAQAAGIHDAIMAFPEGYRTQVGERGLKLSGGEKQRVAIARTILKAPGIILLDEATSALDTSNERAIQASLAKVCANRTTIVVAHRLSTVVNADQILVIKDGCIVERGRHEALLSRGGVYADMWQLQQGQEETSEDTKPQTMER
Xi reactivation = activators of X-chromosome reactivation in mouse fibroblasts; XiGFP mouse fibroblasts, % GFP-positive cells imaging, 3 d; cells co-treated with 5-aza-dC sensitizer; scaled so ellipticine positive control = 100%; activation, % at 7.58 µM; 360,000 tested, 0.055% active;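 active means mean normalized replicate activation at least 10% and every replicate at or above 10%; inconclusive means only one of the two criteria met; inactive means mean below 10% and not all replicates reach 10%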;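 further: 0% = median of on-plate neutral control wells and 100% = ellipticine 6 µM median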
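System: 68-5-11 XiGFP fibroblast line; Timing: 3 days compound exposure; Compound dosing: one concentration, pinned; Benchmarks: positive control ellipticine, 6 µM final; Buffer or medium: DMEM containing 5-aza-dC.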
Myeloid diff 2 = promotes myeloid progenitor differentiation; ER-HoxA9 myeloid progenitors, lysozyme-GFP differentiation, flow cytometry; calls only at 10 µM; 360,000 tested, 1% active;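 active means normalized GFP-positive differentiation at or above the plate's own cutoff, the solvent-only control mean plus 3 SD; inconclusive means no clear call, values can overlap the other calls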;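 further: cells exposed to compound for four days before flow analysis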
Numbers without * were called inactive.

How did CCOC(=O)N1CCN(C(=O)c2ccc(Cn3c(=S)[nH]c4cc5c(cc4c3=O)OCO5)cc2)CC1 do in these assays?
ABCB6 inh MLPCN: 101.0; Myeloid diff 2: inactive

Results for O=C(Nc1nc(-c2cccs2)cs1)c1cccc(S(=O)(=O)N2CCCCCC2)c1 ?
ABCB6 inh MLPCN: 84.0; Myeloid diff 2: active

Results for O=C(C[C@@H]1CC[C@H]2[C@@H](COC[C@H](O)CN2Cc2nccs2)O1)NCc1ccc(Cl)cc1 ?
Xi reactivation: 0.0

How did CC1CCCCC1N1CN=C(Nc2nc3ccccc3s2)NC1 (stereo not given) do in these assays?
ABCB6 inh MLPCN: 106.0; Myeloid diff 2: active

What do the screens show for `COc1ccc(C(N)c2csc(Nc3ncccn3)n2)cc1` (stereo not given)?
ABCB6 inh MLPCN: 107.0; Xi reactivation: 0.0; Myeloid diff 2: inactive

Results for COc1ccc(CCNS(=O)(=O)c2cccc(C)c2)cc1OC ?
ABCB6 inh MLPCN: 97.0; Myeloid diff 2: inactive

How did O=C(CCC(=O)c1cccs1)NC(c1ccccc1)c1ccccc1 do in these assays?
ABCB6 inh MLPCN: 91.0; Myeloid diff 2: inactive

What do the screens show for `CCO/N=C/C1=C(O)C(C(=O)OC)C(C)(C)CC1=O` (stereo not given)?
ABCB6 inh MLPCN: 89.0; Xi reactivation: 0.0; Myeloid diff 2: inactive

Results for CCC(=O)N1CCCCN2[C@H](CO)[C@@H](c3ccc(C#Cc4ccccc4)cc3)[C@H]2C1 ?
Xi reactivation: 0.0

What do the screens show for `O=C(C[C@H]1CC[C@@H](NC(=O)C2CCOCC2)[C@@H](CO)O1)Nc1ccc(-c2ccccc2)cc1`?
Xi reactivation: 0.0

How did COc1ccc(CN(C)C[C@H]2Oc3c(NS(=O)(=O)c4cccs4)cccc3C(=O)N([C@@H](C)CO)C[C@@H]2C)cc1 do in these assays?
Xi reactivation: 0.1

Results for C[C@@H]1CN([C@H](C)CO)C(=O)c2cc(NC(=O)Nc3ccc(F)cc3)ccc2O[C@@H](C)CCCCO[C@H]1CN(C)S(C)(=O)=O ?
Xi reactivation: 0.0

How did N#Cc1c(C(F)(F)F)cc(-c2ccccc2)nc1SCc1nc(N)nc(N2CCOCC2)n1 do in these assays?
ABCB6 inh MLPCN: inactive; Myeloid diff 2: active

How did Nc1cc2c(cc1N)-c1ccccc1C2 do in these assays?
ABCB6 inh MLPCN: 131.0; Xi reactivation: 0.1; Myeloid diff 2: active

Results for Cc1ccc2nc(N3CC(=O)Nc4ccccc43)nc(-c3ccccc3)c2c1 ?
ABCB6 inh MLPCN: 113.0; Xi reactivation: 0.6; Myeloid diff 2: active

Results for Nc1c(C(=O)O)sc2nc(-c3ccccc3)cc(-c3ccc(F)cc3)c12 ?
ABCB6 inh MLPCN: 101.0; Xi reactivation: -0.1; Myeloid diff 2: active

Results for Cn1cc(S(=O)(=O)NC[C@H]2O[C@@H](n3cnc4c(N)ncnc43)[C@H](O)[C@@H]2O)cn1 ?
ABCB6 inh MLPCN: 105.0; Xi reactivation: 0.1; Myeloid diff 2: active

What do the screens show for `O=C(CCSc1ccccc1)N1CCN(c2ccccc2)CC1`?
ABCB6 inh MLPCN: 96.0; Xi reactivation: 0.2; Myeloid diff 2: inactive

How did Cc1ccc2nc(N3CCC(C(=O)O)CC3)nc(-c3ccccc3)c2c1 do in these assays?
ABCB6 inh MLPCN: 90.0; Myeloid diff 2: inactive

Results for Cc1cc(C)n2c(NCc3ccccc3)c(-c3cc4ccccc4o3)nc2n1 ?
ABCB6 inh MLPCN: 922.0; Xi reactivation: 0.0; Myeloid diff 2: active

Results for Cc1n[nH]c(C)c1N1C(=O)c2cccc3c(N4CCCCCC4)ccc(c23)C1=O ?
ABCB6 inh MLPCN: 188.0; Myeloid diff 2: active

What do the screens show for `Cc1cc(C(N)=O)c2ccccc2n1`?
ABCB6 inh MLPCN: 104.0; Myeloid diff 2: inactive

Results for O=[N+]([O-])c1ccc(C2=NN(c3ccccc3)C(c3ccco3)C2)cc1 (stereo not given) ?
ABCB6 inh MLPCN: inactive; Xi reactivation: 86.0*; Myeloid diff 2: active

What do the screens show for `COC(=O)c1cc(NC(=O)Cc2coc3cc(OC)ccc23)cc(C(=O)OC)c1`?
ABCB6 inh MLPCN: 94.0; Myeloid diff 2: inactive

Results for CS(=O)(=O)Nc1ccc2c(c1)[C@@H]1C[C@@H](CC(=O)O)O[C@@H](CO)[C@@H]1O2 ?
Xi reactivation: 0.1

Results for Cc1[nH]c2ccccc2c1/C=N/NC(=S)NC(C)C ?
ABCB6 inh MLPCN: 96.0; Xi reactivation: 0.5; Myeloid diff 2: active

How did CC(C)NC(=O)N(C)C[C@@H]1Oc2cc(C#C[C@H](C)O)ccc2S(=O)(=O)N([C@H](C)CO)C[C@H]1C do in these assays?
Xi reactivation: -1.2

How did O=C(C1CCC1)N1CC2(C1)[C@H](c1ccccc1)[C@@H](CO)N2Cc1nccs1 do in these assays?
Xi reactivation: 0.0

What do the screens show for `Cn1nnnc1Sc1ncnc2scc(-c3ccccc3Cl)c12`?
ABCB6 inh MLPCN: 98.0; Xi reactivation: 0.6; Myeloid diff 2: inactive
